According to publication PMC3501683 (ACS medicinal chemistry letters, 2012):
Entries after “also recorded” stand apart in the source; their conditions may differ.

Experiments:
LasB = LasB (Pseudomonas aeruginosa, UniProt P14756); test: LasB fluorescence assay based on a LasB-cleavable FRET peptide substrate; type: biochemical; details: for less potent than 8a and 8b in the in vitro LasB assay: relative to 8a and 8b; for improvement in potency: relative to fragment hits 3 and 4
secreted LasB = secreted LasB (Pseudomonas aeruginosa, UniProt Q02RJ6); test: bacterial P. aeruginosa elastase assays; type: cell-based
secreted LasB, sequence (Q02RJ6 198-498): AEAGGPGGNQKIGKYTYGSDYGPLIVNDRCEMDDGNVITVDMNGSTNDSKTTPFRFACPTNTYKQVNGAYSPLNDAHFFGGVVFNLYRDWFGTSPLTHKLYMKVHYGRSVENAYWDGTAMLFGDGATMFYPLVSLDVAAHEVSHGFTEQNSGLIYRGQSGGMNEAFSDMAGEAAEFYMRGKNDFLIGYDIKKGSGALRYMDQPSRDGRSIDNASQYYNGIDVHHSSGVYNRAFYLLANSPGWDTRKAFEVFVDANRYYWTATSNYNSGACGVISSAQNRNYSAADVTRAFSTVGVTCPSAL

[1] = system: P. aeruginosa strain PA14; test: swarming assay on swarm agar plates; type: cell-based, Pseudomonas aeruginosa; details: for swarming inhibition: data not shown; for effect on swarming: 25 μM, 16 h at 30 °C, versus DMSO-treated control
Summary of the method: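 Test compound was added to the swarm agar at 25 μM, and P. aeruginosa PA14 was grown on these plates for 16 h at 30 °C. Swarm morphology was compared visually with plates containing DMSO as the vehicle control.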

[2] = stability studies in bacterial culture medium; type: physicochemical; details: 48 h period

LasB, sequence (P14756 198-498): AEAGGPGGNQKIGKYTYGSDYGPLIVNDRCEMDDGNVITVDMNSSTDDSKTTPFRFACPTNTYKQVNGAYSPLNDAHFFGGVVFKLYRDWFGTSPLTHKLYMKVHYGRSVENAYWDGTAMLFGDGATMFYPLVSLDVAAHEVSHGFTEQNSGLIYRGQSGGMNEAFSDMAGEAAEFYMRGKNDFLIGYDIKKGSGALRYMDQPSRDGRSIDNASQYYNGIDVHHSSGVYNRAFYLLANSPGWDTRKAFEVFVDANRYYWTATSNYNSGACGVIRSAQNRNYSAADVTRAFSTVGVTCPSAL

| Structure (SMILES) | less potent than 8a and 8b in the in vitro LasB assay (LasB) | antagonism in bacterial P. aeruginosa elastase assays (secreted LasB inhibition) (secreted LasB) | swarming inhibition [1] | stability in bacterial culture medium [2] | improvement in potency (LasB) | effect on swarming [1] |
| --- | --- | --- | --- | --- | --- | --- |
| O=C(Cc1cccc(F)c1)NO [Compound 2] | ~ 5 fold | no secreted LasB inhibition; also recorded: no antagonism | no swarming inhibition | hydrolytic instability | – | – |
| Cc1c(O)c(=S)ccn1Cc1ccc(-c2ccc(F)c(F)c2)cc1 [Compound 8a] | – | – | – | no detectable S-oxidation or decomposition | ~ 30 fold | almost completely abolished swarming |
| Cc1c(O)c(=S)ccn1Cc1ccc(-c2ccccc2)cc1 [Compound 8b] | – | – | – | no detectable S-oxidation or decomposition | ~ 30 fold | almost completely abolished swarming |
| O=C(Cc1ccccc1)NO [Compound 1] | ~ 5 fold | no secreted LasB inhibition; also recorded: no antagonism | no swarming inhibition | hydrolytic instability | – | – |
